The target in test [1] is Serotonin 2 (5-HT2) receptor (Rattus norvegicus, UniProt P30994+P08909+P14842). The experiment in a line: Displacement of [3H]ketanserin from 5-hydroxytryptamine 2 receptor. The class given is protein assay. Background: In a radioligand displacement assay an active substance lowers the binding of a labelled ligand.
The target in test [2] is 5-hydroxytryptamine receptor 1B (Rattus norvegicus, UniProt P28564). The experiment in a line: Inhibition of [3H]5-HT binding to 5-hydroxytryptamine 1B receptor. A digest of the protocol: (§1)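 [3H]5-HT binding to 5-HT1 sites. The 5-HT1A component was distinguished by masking 5-HT1A sites with 1 µM S-spiroxatrine. Values are geometric means.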
The target in test [3] is T1, 5-hydroxytryptamine receptor 1A (Rattus norvegicus, UniProt P19327).
T1 sequence (P19327 whole entry): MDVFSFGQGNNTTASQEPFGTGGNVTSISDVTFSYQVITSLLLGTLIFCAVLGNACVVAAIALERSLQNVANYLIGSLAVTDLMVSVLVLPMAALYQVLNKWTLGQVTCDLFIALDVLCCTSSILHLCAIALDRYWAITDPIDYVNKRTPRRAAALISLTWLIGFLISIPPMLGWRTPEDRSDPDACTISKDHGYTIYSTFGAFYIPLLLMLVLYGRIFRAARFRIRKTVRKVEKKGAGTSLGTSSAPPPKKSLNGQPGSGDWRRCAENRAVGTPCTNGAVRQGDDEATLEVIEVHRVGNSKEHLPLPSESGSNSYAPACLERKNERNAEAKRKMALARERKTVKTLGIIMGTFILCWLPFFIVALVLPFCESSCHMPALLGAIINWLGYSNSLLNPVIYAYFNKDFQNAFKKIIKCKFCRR
Put plainly: Binding affinity for 5-hydroxytryptamine 1A receptor with [3H]5-HT. A digest of the protocol:
as §1

The record followed here is ChEMBL document CHEMBL1127483, “Synthesis and structure activity relationships of cis- and trans-2,3,4,4a,9,9a-hexahydro-1H-indeno[2,1-c]pyridines for 5-HT receptor subtypes” (J Med Chem, 1994).

Molecules are shown by their SMILES.

Sequence of 5-hydroxytryptamine receptor 1B (P28564 whole entry): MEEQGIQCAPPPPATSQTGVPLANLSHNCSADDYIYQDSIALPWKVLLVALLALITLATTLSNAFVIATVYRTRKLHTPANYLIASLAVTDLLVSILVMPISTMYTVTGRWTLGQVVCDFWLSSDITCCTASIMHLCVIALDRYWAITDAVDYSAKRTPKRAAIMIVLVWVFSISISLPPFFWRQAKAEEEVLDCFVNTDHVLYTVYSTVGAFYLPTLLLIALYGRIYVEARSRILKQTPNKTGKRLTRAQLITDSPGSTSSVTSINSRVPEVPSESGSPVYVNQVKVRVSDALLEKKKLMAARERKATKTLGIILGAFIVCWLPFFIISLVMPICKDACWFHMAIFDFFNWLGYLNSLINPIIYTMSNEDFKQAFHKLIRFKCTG

As usually defined, the Ki is the equilibrium dissociation constant of an inhibitor or competing ligand from its target. A high value points to weaker binding. Take `COc1cccc2c1C1CCN(CCNC(=O)c3ccc(F)cc3)CC1C2` (stereo not given): the Ki in test [1] worked out at 28.9 nM; in test [2], 0.888 µM; in test [3], 0.588 nM.
With `COc1cccc2c1C1CCN(CCCCN3C(=O)c4ccccc4S3(=O)=O)CC1C2` (stereo not given), the inhibition constant (Ki) in test [1] stood at 33.4 nM; in test [2] it was 0.325 µM; in test [3], 1.98 nM.
As to `CCCN1CC[C@H]2c3c(cccc3OC)C[C@@H]2C1`, the Ki turned out to be 688 nM in test [1], 5.01 µM in test [2] and 76.2 nM in test [3].
Regarding `COc1cccc2c1[C@@H]1CCN(CCCCN3C(=O)CC4(CCCC4)CC3=O)C[C@@H]1C2`, the figures for the Ki in test [1], in test [2] and in test [3] were 35.9 nM, 13.6 µM and 54.5 nM, respectively.
`COc1cccc2c1[C@@H]1CCN(CCCN3C(=O)CC4(CCCC4)CC3=O)C[C@@H]1C2`: the Ki turned out to be 17.4 nM in test [1], 96.4 µM in test [2] and 692 nM in test [3].
Turning to `COc1cccc2c1[C@@H]1CCN(CCCN3C(=O)CC4(CCCC4)CC3=O)C[C@H]1C2`, the Ki was 15.9 nM in test [1], 7.36 µM in test [2] and 51.2 nM in test [3].
`CCCN1CC[C@H]2c3c(cccc3OC)C[C@H]2C1`: the Ki worked out at 965 nM in test [1] and 48.5 µM in test [2].
In the case of `COc1cccc2c1[C@@H]1CCN(CCCCN3C(=O)CC4(CCCC4)CC3=O)C[C@H]1C2`, the Ki in test [1] was found to be 9.3 nM; in test [2], 0.8 µM; in test [3], 1.65 nM.
In the case of `COc1cccc2c1C1CCN(CCCN3C(=O)c4ccccc4S3(=O)=O)CC1C2` (stereo not given), the Ki is 3 nM in test [1], 0.845 µM in test [2] and 0.891 nM in test [3].
In the case of `COc1cccc2c1C1CCN(CCCCN3C(=O)C4C5C=CC(C6C=CC65)C4C3=O)CC1C2.Cl` (trans isomer), the Ki is 2.58 nM in test [1], 1.31 µM in test [2] and 3.6 nM in test [3].
For `CCCN(CCC)C1CCc2cccc(O)c2C1` (stereo not given) [8-OH-DPAT], the Ki in test [1] is given as > 10000 nM.
